# In ChEMBL document CHEMBL5661968, “Antitumor activity of ZSTK474, a new phosphatidylinositol 3-kinase inhibitor” (J Natl Cancer Inst, 2006):
# Calls of active or inactive are those of the source. No cut-off for these calls is given here.
# Tests used:
# [1] = test system: MKN-28; assay: Growth inhibition of human MKN-28 cells measured after 48 hrs by sulforhodamine B assay; type: functional
# Method in brief: (§1)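 JFCR39 panel lines were grown in RPMI 1640 with 5% FBS, penicillin and streptomycin at 37 °C in 5% CO2. After 48 h of drug exposure, total cellular protein was measured by sulforhodamine B staining. GI50 was calculated by a previously described method.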
# [2] = target: Ribosomal protein S6 kinase beta-1 (Homo sapiens) (UniProt P23443); assay: Inhibition of p70S6K phosphorylation at Thr-389 residue in human A549 cells measured after 3 hrs by immunoblotting analysis; type: cell-based; conditions: dose <= 2.0 µM
# Method in brief: (§2)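 A549 cells treated over 0 to 2.0 μM; lysed in 10 mM Tris–HCl pH 7.4, 50 mM NaCl, NaF, pyrophosphate, vanadate, EDTA, protease inhibitors, 0.5% NP-40, 0.1% SDS; proteins resolved by SDS-PAGE, blotted to PVDF, probed with phospho-specific antibodies, HRP secondary, ECL detection.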
# [3] = test system: B16-F10; assay: Antitumor activity against mouse B16-F10 cells implanted in BDF1 mouse assessed as tumor size relative to control (T/C) at 200 mg/kg, po administered daily measured after 14 days; conditions: 336 h
# [4] = test system: NCI-H460; assay: Growth inhibition of human NCI-H460 cells measured after 48 hrs by sulforhodamine B assay; type: functional; method in brief: as §1
# [5] = test system: A549; assay: Induction of apoptosis in human A549 cells assessed as increase in apoptotic cells at 10 uM measured after 48 hrs by propidium iodide staining based flow cytometric analysis; type: functional, cell-based
# Method in brief: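 Cells harvested, washed in ice-cold PBS, fixed in 70% ethanol, washed twice in ice-cold PBS, treated with RNase A (500 μg/mL) at 37 °C for 1 h, stained with propidium iodide (25 μg/mL); DNA content read by flow cytometry.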
# [6] = test system: B16-F10; assay: Antitumor activity against mouse B16-F10 cells implanted in BDF1 mouse assessed as tumor size relative to control (T/C) at 100 mg/kg, po administered daily measured after 14 days; conditions: 336 h
# [7] = test system: A549; assay: Induction of cell cycle arrest in human A549 cells assessed as accumulation of cells at G1 phase at 10 uM incubated for 24 hrs by propidium iodide staining based flow cytometric analysis
# [8] = test system: A549; assay: Growth inhibition of human A549 cells measured after 48 hrs by sulforhodamine B assay; type: functional; method in brief: as §1
# [9] = test system: A549; assay: (§3) Inhibition of PI3K in human A549 cell lysate preincubated with compound for 5 mins followed by [gamma-32p]-ATP addition measured after 20 mins by immunoprecipitation based liquid scintillation spectroscopic analysis; type: subcellular; conditions: dose 0.01-1 µM, time 25.0 min
# Method in brief: (§4)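 PI3K immunoprecipitated with anti-p85 polyclonal antibody and protein G–agarose from A549 lysate (2–4 mg/mL protein), washed, suspended in buffer C (100 mM NaCl, 20 mM Tris pH 7.5) with 200 μg/mL phosphatidylinositol; compound preincubated 5 min at 25 °C; reaction started with [γ-32P]ATP (20 μM final) and 20 mM MgCl2, run 20 min at 25 °C; PI3P separated by TLC, counted by scintillation; activity as % of no-compound cpm.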
# [10] = as §3; type: subcellular; method in brief: as §4
# [11] = Growth inhibition of human HBC5 cells measured after 48 hrs by sulforhodamine B assay; type: functional; method in brief: as §1
# [12] = test system: A549; assay: Inhibition of AKT phosphorylation at S473 residue in human A549 cells at 0.5 uM measured after 5 mins by Western blotting analysis; type: cell-based
# [13] = test system: SF-295; assay: Growth inhibition of human SF-295 cells measured after 48 hrs by sulforhodamine B assay; type: functional; method in brief: as §1
# [14] = target: Forkhead box protein O1 (Homo sapiens) (UniProt Q12778); assay: Inhibition of FKHR phosphorylation at Thr-24 residue in human A549 cells measured after 3 hrs by immunoblotting analysis; type: cell-based; conditions: dose <= 2.0 µM; method in brief: as §2
# [15] = Growth inhibition of human HBC4 cells measured after 48 hrs by sulforhodamine B assay; type: functional; method in brief: as §1
# [16] = test system: A549; assay: Antitumor activity against human A549 cells xenografted in nude mouse assessed as inhibition of tumor growth at 400 mg/kg, po administered on day 0 to 13 except for day 3 and 10 measured after 14 days; type: functional, organism-based; conditions: time 14.0 day
# Method in brief: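 Female BALB/c-background nude mice were implanted s.c. with 3 × 3 × 3 mm tumor fragments. At 100–300 mm3 tumor volume (day 0), groups of five were randomized and dosed orally at 400 mg/kg on days 0–13, skipping days 3 and 10. Caliper volume was (L×W2)/2, relative to day 0 (RTV). T/C% on day 14 = 100 × mean treated RTV / mean control RTV.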
# [17] = test system: MEF; assay: Inhibition of PI3K in platelet-derived growth factor induced mouse MEF cells assessed as reduction in PIP3 formation at 1 uM preincubated with compound for 15 mins followed by induction by immunoprecipitation based liquid scintillation spectroscopic analysis; type: cell-based
# Method in brief: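 Murine embryonic fibroblasts labelled 4 h at 37 °C in phosphate-free DMEM with 25 mM HEPES pH 7.4 and [32P]orthophosphate (0.1 mCi/mL); 1 μM compound for 15 min before PDGF (10 ng/mL) stimulation; PIP3 formation measured.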
# [18] = Toxicity in nude mouse xenografted with human WiDr cells assessed as change in body weight at 400 mg/kg, po administered on day 0 to 13 except for day 3 and 10 measured after 28 days (reference value: 17 %); type: organism-based; conditions: in vivo, 672 h, time 28 day
# [19] = test system: St-4; assay: Growth inhibition of human St-4 cells measured after 48 hrs by sulforhodamine B assay; type: functional; method in brief: as §1
# [20] = test system: OVCAR-8; assay: Growth inhibition of human OVCAR-8 cells measured after 48 hrs by sulforhodamine B assay; type: functional; method in brief: as §1
# [21] = test system: MKN-45; assay: Growth inhibition of human MKN-45 cells measured after 48 hrs by sulforhodamine B assay; type: functional; method in brief: as §1
# [22] = test system: NCI-H522; assay: Growth inhibition of human NCI-H522 cells measured after 48 hrs by sulforhodamine B assay; type: functional; method in brief: as §1
# [23] = test system: A549; assay: Downregulation of cyclin D1 expression in human A549 cells at 0.5 uM measured after 30 mins by Western blotting analysis; type: functional, cell-based
# Method in brief: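 A549 cells were lysed in Tris-HCl pH 7.4 buffer with NaF, pyrophosphate, Na3VO4, EDTA, aprotinin, PMSF, 0.5% NP-40 and 0.1% SDS. Lysates were run on SDS-PAGE and blotted to PVDF. Blots were probed with rabbit anti-cyclin D1 polyclonal (1:200), then HRP anti-rabbit IgG, and detected by ECL chemiluminescence.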
# [24] = test system: HCT-116; assay: Growth inhibition of human HCT-116 cells measured after 48 hrs by sulforhodamine B assay; type: functional; method in brief: as §1
# [25] = test system: A549; assay: Reversible inhibition of PI3K in human A549 cell lysate at 1 uM preincubated with compound for 5 mins followed by [gamma-32p]-ATP addition measured after 20 mins by immunoprecipitation based liquid scintillation spectroscopic analysis; type: subcellular; conditions: time 25.0 min
# Method in brief: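 Anti-p85 immunoprecipitates from A549 lysate treated 5 min with 1 μM compound, then split: one aliquot washed four times in 100 mM NaCl, 20 mM Tris pH 7.5 to remove free inhibitor, the other unwashed; both assayed with [γ-32P]ATP and phosphatidylinositol, PI3P counted by scintillation.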
# Sequence of Forkhead box protein O1 (Homo sapiens) (Q12778 whole entry): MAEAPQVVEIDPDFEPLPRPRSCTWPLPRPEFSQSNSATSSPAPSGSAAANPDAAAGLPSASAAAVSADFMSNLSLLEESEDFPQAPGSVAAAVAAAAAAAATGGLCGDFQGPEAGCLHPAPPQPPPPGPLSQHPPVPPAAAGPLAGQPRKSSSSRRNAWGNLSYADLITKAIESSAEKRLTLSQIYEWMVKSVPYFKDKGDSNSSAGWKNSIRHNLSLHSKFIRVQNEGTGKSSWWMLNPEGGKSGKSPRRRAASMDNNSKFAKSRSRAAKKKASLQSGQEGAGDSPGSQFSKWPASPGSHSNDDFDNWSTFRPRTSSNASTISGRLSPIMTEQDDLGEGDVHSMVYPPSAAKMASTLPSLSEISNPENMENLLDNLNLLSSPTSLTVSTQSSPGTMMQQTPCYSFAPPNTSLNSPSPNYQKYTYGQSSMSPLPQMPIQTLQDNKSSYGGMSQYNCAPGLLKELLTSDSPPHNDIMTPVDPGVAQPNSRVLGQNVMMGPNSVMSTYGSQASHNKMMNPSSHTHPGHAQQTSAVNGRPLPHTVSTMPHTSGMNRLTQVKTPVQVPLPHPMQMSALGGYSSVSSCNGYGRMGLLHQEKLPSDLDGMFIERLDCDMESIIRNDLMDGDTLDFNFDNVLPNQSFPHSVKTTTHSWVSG
# Sequence of Ribosomal protein S6 kinase beta-1 (Homo sapiens) (P23443 whole entry, looked up): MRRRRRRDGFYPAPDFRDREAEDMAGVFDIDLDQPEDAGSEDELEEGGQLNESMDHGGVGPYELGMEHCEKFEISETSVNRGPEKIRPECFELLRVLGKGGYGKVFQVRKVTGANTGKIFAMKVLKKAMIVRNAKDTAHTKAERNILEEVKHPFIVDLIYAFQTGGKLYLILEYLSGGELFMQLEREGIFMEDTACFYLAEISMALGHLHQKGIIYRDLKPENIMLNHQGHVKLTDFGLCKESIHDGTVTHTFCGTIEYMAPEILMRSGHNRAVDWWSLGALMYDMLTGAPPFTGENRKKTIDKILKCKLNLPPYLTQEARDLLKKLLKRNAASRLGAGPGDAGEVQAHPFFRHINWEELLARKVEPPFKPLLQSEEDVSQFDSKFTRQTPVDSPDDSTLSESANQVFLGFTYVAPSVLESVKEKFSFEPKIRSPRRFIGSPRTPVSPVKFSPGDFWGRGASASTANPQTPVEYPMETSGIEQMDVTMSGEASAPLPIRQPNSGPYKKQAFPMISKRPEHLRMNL
smiles,measurement,setting,value
FC(F)c1nc2ccccc2n1-c1nc(N2CCOCC2)nc(N2CCOCC2)n1 [ZSTK-474],GI50,[1],1350 nM
same,inhibition,[2],Dose-Dependent Effect
same,T/C at 200 mg/kg,[3],7.1%
same,GI50,[4],468 nM
same,Activity,[5],inactive
same,T/C at 100 mg/kg,[6],28.5%
same,Activity,[7],Active
same,GI50,[8],501 nM
same,Activity,[9],Dose-Dependent Effect
same,IC50,[10],37 nM
same,GI50,[11],28.2 nM
same,inhibition,[12],Active
same,GI50,[13],186 nM
same,inhibition,[14],Dose-Dependent Effect
same,GI50,[15],240 nM
same,Activity,[16],Active
same,inhibition,[17],Active
same,Activity,[18],3%
same,GI50,[19],1700 nM
same,GI50,[20],1050 nM
same,GI50,[21],288 nM
same,GI50,[22],151 nM
same,Activity,[23],Active
same,GI50,[24],1510 nM
same,inhibition,[25],Active
